Laboratory results as given in ChEMBL document CHEMBL4477218 (J Med Chem, 2016).
Converted amounts (≈) assume the structure as drawn.

Assays:
Assay type in all cases: functional
Staphylococcus aureus [1] = assay: Antibacterial activity against TMP/methicillin-resistant Staphylococcus aureus ATCC 43300 after 18 hrs by CLSI M100-S16 method; details: ATCC 43300, 18 h
In short: (§1)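 Broth microdilution per CLSI guideline in Isosensitest broth, final inoculum 5 x 10^5 CFU/mL, 18 h at 37 °C. Growth read at A600. MIC taken as the lowest inhibitor concentration visually inhibiting growth, confirmed colorimetrically with Presto Blue. Isosensitest broth with 10 µg/mL thymidine used to check off-target antibacterial activity. Mutant strains were selected on agar containing 6x MIC of an earlier propargyl-linked antifolate and sequenced.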

Staphylococcus aureus [2] = assay: Antibacterial activity against TMP/methicillin-resistant Staphylococcus aureus harboring DHFR F98Y mutant after 18 hrs by CLSI M100-S16 method; in short: as §1
Staphylococcus aureus [3] = assay: Antibacterial activity against TMP/methicillin-resistant Staphylococcus aureus harboring DHFR H30N mutant after 18 hrs by CLSI M100-S16 method; in short: as §1
Staphylococcus aureus [4] = assay: Antibacterial activity against TMP/methicillin-resistant Staphylococcus aureus harboring DHFR H149R mutant after 18 hrs by CLSI M100-S16 method; in short: as §1
Staphylococcus aureus [5] = assay: Antibacterial activity against TMP/methicillin-resistant Staphylococcus aureus harboring DHFR H30N/F98Y double mutant after 18 hrs by CLSI M100-S16 method; in short: as §1
Staphylococcus aureus [6] = assay: Antibacterial activity against TMP/methicillin-resistant Staphylococcus aureus harboring DHFR F98Y/H149R double mutant after 18 hrs by CLSI M100-S16 method; in short: as §1

Structure (SMILES) | MIC (Staphylococcus aureus [1]) [µg/mL] | MIC (Staphylococcus aureus [2]) [µg/mL] | MIC (Staphylococcus aureus [3]) [µg/mL] | MIC (Staphylococcus aureus [4]) [µg/mL] | MIC (Staphylococcus aureus [5]) [µg/mL] | MIC (Staphylococcus aureus [6]) [µg/mL]
CCc1nc(N)nc(N)c1C#CC(C)c1cc(OC)cc(-c2ccncc2)c1 (centres undefined) | 0.0781 (≈ 0.209 µM) | 2.5 (≈ 6.69 µM) | 2.5 (≈ 6.69 µM) | 2.5 (≈ 6.69 µM) | 20 (≈ 53.6 µM) | 80 (≈ 214 µM)
CCc1nc(N)nc(N)c1C#CC(C)c1cc(-c2ccncc2)ccc1OC (centres undefined) | 0.625 (≈ 1.67 µM) | 2.5 (≈ 6.69 µM) | 2.5 (≈ 6.69 µM) | 2.5 (≈ 6.69 µM) | 20 (≈ 53.6 µM) | 40 (≈ 107 µM)
CCc1nc(N)nc(N)c1C#CCc1cc(-c2ccc(C(=O)O)cc2)ccc1OC | 0.0195 (≈ 0.0485 µM) | 0.156 (≈ 0.388 µM) | 0.156 (≈ 0.388 µM) | 0.156 (≈ 0.389 µM) | 6.25 (≈ 15.5 µM) | > 50
CCc1nc(N)nc(N)c1C#C[C@H](C)c1cc(OC)cc(-c2ccc(C(=O)O)cc2)c1 | 0.0098 (≈ 0.0235 µM) | 0.0781 (≈ 0.188 µM) | – | 0.0391 (≈ 0.0939 µM) | – | 2.5 (≈ 6 µM)
CCc1nc(N)nc(N)c1C#C[C@@H](C)c1cc(OC)cc(-c2ccc(C(=O)O)cc2)c1 | 0.0098 (≈ 0.0235 µM) | – | 0.0781 (≈ 0.188 µM) | 0.0781 (≈ 0.188 µM) | 1.25 (≈ 3 µM) | 1.25 (≈ 3 µM)
CCc1nc(N)nc(N)c1C#CCc1cc(OC)cc(-c2ccc(C(=O)O)cc2)c1 | 0.0195 (≈ 0.0485 µM) | 0.156 (≈ 0.388 µM) | 0.156 (≈ 0.388 µM) | 0.156 (≈ 0.388 µM) | 5 (≈ 12.4 µM) | 10 (≈ 24.8 µM)
CCc1nc(N)nc(N)c1C#C[C@H](C)c1cc(-c2ccc(C(=O)O)cc2)ccc1OC | 0.0391 (≈ 0.0939 µM) | 0.156 (≈ 0.375 µM) | 0.156 (≈ 0.375 µM) | 0.0781 (≈ 0.188 µM) | > 40 | > 40
CCc1nc(N)nc(N)c1C#C[C@H](C)c1cc2c(c(-c3ccncc3)c1)OCO2 | 0.0195 (≈ 0.0503 µM) | 1.25 (≈ 3.23 µM) | 2.5 (≈ 6.45 µM) | 2.5 (≈ 6.45 µM) | 20 (≈ 51.6 µM) | 20 (≈ 51.6 µM)
CCc1nc(N)nc(N)c1C#C[C@H](C)c1cc(OC)cc(-c2ccncc2)c1 | 0.0391 (≈ 0.105 µM) | 0.625 (≈ 1.67 µM) | 0.625 (≈ 1.67 µM) | 0.625 (≈ 1.67 µM) | 40 (≈ 107 µM) | 20 (≈ 53.6 µM)
CCc1nc(N)nc(N)c1C#CC(C)c1cc2c(c(-c3ccncc3)c1)OCO2 (centres undefined) | 0.0781 (≈ 0.202 µM) | 1.25 (≈ 3.23 µM) | 5 (≈ 12.9 µM) | 5 (≈ 12.9 µM) | 40 (≈ 103 µM) | 40 (≈ 103 µM)
CCc1nc(N)nc(N)c1C#CCc1cc(OC)c(OC)c(-c2ccncc2)c1 | 0.0195 (≈ 0.0501 µM) | 0.625 (≈ 1.6 µM) | 0.625 (≈ 1.6 µM) | 0.625 (≈ 1.6 µM) | 20 (≈ 51.4 µM) | 40 (≈ 103 µM)
CCc1nc(N)nc(N)c1C#C[C@@H](C)c1cc(-c2ccncc2)ccc1OC | 0.0195 (≈ 0.0522 µM) | 1.25 (≈ 3.35 µM) | 0.625 (≈ 1.67 µM) | 1.25 (≈ 3.35 µM) | 10 (≈ 26.8 µM) | 20 (≈ 53.6 µM)
